# Measurements as given in ChEMBL document CHEMBL1799953, “Backbone cyclic peptide inhibitors of protein kinase B (PKB/Akt)” (J Med Chem, 2011).
# The source made the active and inactive calls. No cut-off for these calls is given here. *1 amine or outer side, *2 acyl side, *3 side chain or, on linkers, in order; H or OH if unused. Where a SMILES comes first, the peptide text is derived from it. Bridges are numbered along the chain shown (N, C = ends). [ ]: non-standard residue; d: D form. N(6-aminohexyl)Gly = O=C(CN(CCCCCCN[*:3])[*:1])[*:2]; NGly(3-aminopropyl) = O=C(CN(CCCN[*:3])[*:1])[*:2]; N(2-Aminoethyl)Gly = O=C(CN(CCN[*:3])[*:1])[*:2]; Adipoyl = O=C(CCCCC(=O)[*:2])[*:1]; Glutaryl = O=C(CCCC(=O)[*:2])[*:1]; Gly(N-2-aminoethyl) = NCCNCC(=O)O; Cha = N[C@@H](CC1CCCCC1)C(=O)O; Gly(N(CH2)3NH2) = NCCCNCC(=O)O; hLeu = CC(C)CC[C@H](N)C(=O)O; Nva = CCC[C@H](N)C(=O)O; Dap = NC[C@H](N)C(=O)O; CO = O=C([*:1])[*:2]; Nlys = NCCCCNCC(=O)O
# Molecular target: RAC-alpha serine/threonine-protein kinase (Homo sapiens, UniProt P31749)
# Sequence (P31749 whole entry): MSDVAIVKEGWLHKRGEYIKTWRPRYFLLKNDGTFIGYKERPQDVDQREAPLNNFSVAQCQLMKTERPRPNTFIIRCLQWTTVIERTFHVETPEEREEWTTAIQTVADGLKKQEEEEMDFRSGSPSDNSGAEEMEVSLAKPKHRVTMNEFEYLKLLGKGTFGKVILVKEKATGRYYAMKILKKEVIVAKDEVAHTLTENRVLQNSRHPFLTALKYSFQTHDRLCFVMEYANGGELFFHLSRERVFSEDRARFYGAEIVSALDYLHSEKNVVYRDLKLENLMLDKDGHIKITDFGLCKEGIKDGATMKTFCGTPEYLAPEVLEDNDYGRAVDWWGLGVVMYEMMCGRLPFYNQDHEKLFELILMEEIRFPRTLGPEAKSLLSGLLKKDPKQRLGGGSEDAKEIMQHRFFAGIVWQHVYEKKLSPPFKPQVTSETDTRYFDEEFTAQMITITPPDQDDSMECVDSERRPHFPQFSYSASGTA
# Experiment: Inhibition of Akt using RPRTSSF peptide and [gamma32]ATP at 5 uM by cell-free radioactive assay relative to control
# How it was run: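 Cell-free 32P kinase assay: HisΔPHPKBEEEFlag (0.005 units, one-step Ni-NTA partial purification), 50 mM Hepes pH 7.4, 0.1 mM EGTA, 0.1% 2-mercaptoethanol, 10 mM magnesium acetate, 3 μM RPRTSSF substrate, 10 μM [γ32P]ATP (1 μCi/well). Inhibitor at 5 μM. Activity loss expressed as percent of uninhibited reaction.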
row,Compound,inhibition
1,CCC[C@@H]1NC(=O)[C@H](CCCNC(=N)N)NC(=O)CN(C(=O)[C@@H](N)CCCNC(=N)N)CCCCNC(=O)NCCCN(CC(N)=O)C(=O)[C@H](CCC(C)C)NC(=O)[C@H](CN)NC(=O)[C@H](Cc2ccc(O)cc2)NC1=O (H-R[Nlys]R[Nva]Y[Dap][hLeu][NGly(3-aminopropyl)]-NH2; linker 2-8 via CO),54%
2,CCC[C@H](NC(=O)[C@H](CCCNC(=N)N)NC(=O)[C@H](CC1CCCCC1)NC(=O)[C@@H](N)CCCNC(=N)N)C(=O)N[C@@H](Cc1ccc(O)cc1)C(=O)N[C@@H](CN)C(=O)N[C@@H](CCC(C)C)C(N)=O (H-R[Cha]R[Nva]Y[Dap][hLeu]-NH2),85%
3,CCC[C@@H]1NC(=O)[C@H](CCCNC(=N)N)NC(=O)CN(C(=O)[C@@H](N)CCCNC(=N)N)CCCCNC(=O)NCCCCCCN(CC(N)=O)C(=O)[C@H](CCC(C)C)NC(=O)[C@H](CN)NC(=O)[C@H](Cc2ccc(O)cc2)NC1=O (H-R[Nlys]R[Nva]Y[Dap][hLeu][N(6-aminohexyl)Gly]-NH2; linker 2-8 via CO),94%
4,CCC[C@H](NC(=O)[C@H](CCCNC(=N)N)NC(=O)[C@H](CCC)NC(=O)[C@@H](N)CCCNC(=N)N)C(=O)N[C@@H](Cc1ccc(O)cc1)C(=O)N[C@@H](CN)C(=O)N[C@@H](CCC(C)C)C(N)=O (H-R[Nva]R[Nva]Y[Dap][hLeu]-NH2),80%
5,CCC[C@H](NC(=O)[C@H](CCCNC(=N)N)NC(=O)[C@H](Cc1ccccc1)NC(=O)[C@@H](N)CCCNC(=N)N)C(=O)N[C@@H](Cc1ccc(O)cc1)C(=O)N[C@@H](CN)C(=O)N[C@@H](CCC(C)C)C(N)=O,60%
6,CCC[C@@H]1NC(=O)[C@H](CCCNC(=N)N)NC(=O)CN(C(=O)[C@@H](N)CCCNC(=N)N)CCCNC(=O)NCCCN(CC(N)=O)C(=O)[C@H](CCC(C)C)NC(=O)[C@H](CN)NC(=O)[C@H](Cc2ccc(O)cc2)NC1=O (H-R[NGly(3-aminopropyl)]R[Nva]Y[Dap][hLeu][NGly(3-aminopropyl)]-NH2; linker 2-8 via CO),98%
7,CCC[C@@H]1NC(=O)[C@H](CCCNC(=N)N)NC(=O)CN(C(=O)[C@@H](N)CCCNC(=N)N)CCNC(=O)NCCCCN(CC(N)=O)C(=O)[C@H](CCC(C)C)NC(=O)[C@H](CN)NC(=O)[C@H](Cc2ccc(O)cc2)NC1=O (H-R[N(2-Aminoethyl)Gly]R[Nva]Y[Dap][hLeu][Nlys]-NH2; linker 2-8 via CO),98%
8,CCC[C@@H]1NC(=O)[C@H](CCCNC(=N)N)NC(=O)[C@@H]2CCCN2C(=O)[C@H](CCCNC(=N)N)NC(=O)CCCCC(=O)NCCCCCCN(CC(N)=O)C(=O)[C@H](CCC(C)C)NC(=O)[C@H](CN)NC(=O)[C@H](Cc2ccc(O)cc2)NC1=O (RPR[Nva]Y[Dap][hLeu][N(6-aminohexyl)Gly]-NH2; linker N-8 via Adipoyl),30%
9,CCC[C@H](NC(=O)[C@H](CCCNC(=N)N)NC(=O)[C@@H](C)NC(=O)[C@@H](N)CCCNC(=N)N)C(=O)N[C@@H](Cc1ccc(O)cc1)C(=O)N[C@@H](CN)C(=O)N[C@@H](CCC(C)C)C(N)=O,inactive
10,CCC[C@H](NC(=O)[C@H](CCCNC(=N)N)NC(=O)CNCCCCN)C(=O)N[C@@H](Cc1ccc(O)cc1)C(=O)N[C@@H](CN)C(=O)N[C@@H](CCC(C)C)C(=O)N(CCN)CC(N)=O (H-[Nlys]R[Nva]Y[Dap][hLeu][Gly(N-2-aminoethyl)]-NH2),66%
11,CCC[C@@H]1NC(=O)[C@H](CCCNC(=N)N)NC(=O)CN(C(=O)[C@@H](N)CCCNC(=N)N)CCCCCCNC(=O)NCCCCN(CC(N)=O)C(=O)[C@H](CCC(C)C)NC(=O)[C@H](CN)NC(=O)[C@H](Cc2ccc(O)cc2)NC1=O (H-R[N(6-aminohexyl)Gly]R[Nva]Y[Dap][hLeu][Nlys]-NH2; linker 2-8 via CO),100%
12,CCC[C@H](NC(=O)[C@H](CCCNC(=N)N)NC(=O)[C@H](CN)NC(=O)[C@@H](N)CCCNC(=N)N)C(=O)N[C@@H](Cc1ccc(O)cc1)C(=O)N[C@@H](CN)C(=O)N[C@@H](CCC(C)C)C(N)=O,94%
13,CCC[C@@H]1NC(=O)[C@H](CCCNC(=N)N)NC(=O)CN(C(=O)[C@@H](N)CCCNC(=N)N)CCCCCCNC(=O)NCCN(CC(N)=O)C(=O)[C@H](CCC(C)C)NC(=O)[C@H](CN)NC(=O)[C@H](Cc2ccc(O)cc2)NC1=O (H-R[N(6-aminohexyl)Gly]R[Nva]Y[Dap][hLeu][N(2-Aminoethyl)Gly]-NH2; linker 2-8 via CO),68%
14,CCC[C@H](NC(=O)[C@H](CCCNC(=N)N)NC(=O)[C@H](CCCCN)NC(=O)[C@@H](N)CCCNC(=N)N)C(=O)N[C@@H](Cc1ccc(O)cc1)C(=O)N[C@@H](CN)C(=O)N[C@@H](CCC(C)C)C(N)=O,92%
15,CCC[C@@H]1NC(=O)[C@H](CCCNC(=N)N)NC(=O)CN(C(=O)[C@@H](N)CCCNC(=N)N)CCCCNC(=O)NCCN(CC(N)=O)C(=O)[C@H](CCC(C)C)NC(=O)[C@H](CN)NC(=O)[C@H](Cc2ccc(O)cc2)NC1=O (H-R[Nlys]R[Nva]Y[Dap][hLeu][N(2-Aminoethyl)Gly]-NH2; linker 2-8 via CO),84%
16,CCC[C@H](NC(=O)[C@H](CCCNC(=N)N)NC(=O)[C@H](CC(=O)O)NC(=O)[C@@H](N)CCCNC(=N)N)C(=O)N[C@@H](Cc1ccc(O)cc1)C(=O)N[C@@H](CN)C(=O)N[C@@H](CCC(C)C)C(N)=O,68%
17,CCC[C@H](NC(=O)[C@H](CCCNC(=N)N)NC(=O)[C@@H](CN)NC(=O)[C@@H](N)CCCNC(=N)N)C(=O)N[C@@H](Cc1ccc(O)cc1)C(=O)N[C@@H](CN)C(=O)N[C@@H](CCC(C)C)C(N)=O,32%
18,CCC[C@H](NC(=O)[C@H](CCCNC(=N)N)NC(=O)CNCCCN)C(=O)N[C@@H](Cc1ccc(O)cc1)C(=O)N[C@@H](CN)C(=O)N[C@@H](CCC(C)C)C(=O)N(CCN)CC(N)=O (H-[Gly(N(CH2)3NH2)]R[Nva]Y[Dap][hLeu][Gly(N-2-aminoethyl)]-NH2),63%
19,CCC[C@@H]1NC(=O)[C@H](CCCNC(=N)N)NC(=O)[C@@H]2CCCN2C(=O)[C@H](CCCNC(=N)N)NC(=O)CCCC(=O)NCCCCN(CC(N)=O)C(=O)[C@H](CCC(C)C)NC(=O)[C@H](CN)NC(=O)[C@H](Cc2ccc(O)cc2)NC1=O (RPR[Nva]Y[Dap][hLeu][Nlys]-NH2; linker N-8 via Glutaryl),14%
20,CCC[C@H](NC(=O)[C@H](CCCNC(=N)N)NC(=O)[C@H](Cc1ccc(O)cc1)NC(=O)[C@@H](N)CCCNC(=N)N)C(=O)N[C@@H](Cc1ccc(O)cc1)C(=O)N[C@@H](CN)C(=O)N[C@@H](CCC(C)C)C(N)=O,74%
21,CCC[C@@H]1NC(=O)[C@H](CCCNC(=N)N)NC(=O)[C@@H]2CCCN2C(=O)[C@H](CCCNC(=N)N)NC(=O)CCCCC(=O)NCCCCN(CC(N)=O)C(=O)[C@H](CCC(C)C)NC(=O)[C@H](CN)NC(=O)[C@H](Cc2ccc(O)cc2)NC1=O (RPR[Nva]Y[Dap][hLeu][Nlys]-NH2; linker N-8 via Adipoyl),18%
22,CCC[C@@H]1NC(=O)[C@H](CCCNC(=N)N)NC(=O)CN(C(=O)[C@@H](N)CCCNC(=N)N)CCNC(=O)NCCN(CC(N)=O)C(=O)[C@H](CCC(C)C)NC(=O)[C@H](CN)NC(=O)[C@H](Cc2ccc(O)cc2)NC1=O (H-R[N(2-Aminoethyl)Gly]R[Nva]Y[Dap][hLeu][N(2-Aminoethyl)Gly]-NH2; linker 2-8 via CO),30%
